Assay results as given in publication PMC7195562 (Journal of Advanced Research, 2020).
Like-named read-outs stand apart in the source and are kept apart here. Ends that are not written are not given here. Peptide text beside a SMILES is read from it.

B1: NS3 domain of HCV genotype-4 (domain or fragment)
chain: APITAYAQQTRGLFSTIVTSLTGRDTNENCGEVQVLSTATQSFLGTAVNGVMWTVYHGAGAKTISGPKGPVNQMYTNVDQDLVGWPAPPGVRSLAPCTCGSADLYLVTRHADVIPVRRRGDTRGALLSPRPISILKGSSGGPLLCPMGHRAGIFRAAVCTRGVAKAVDFVPVESLETTMRSP

How the values were obtained:
[1] = biological target: T1, NS3 genotype-4 (Hepatitis C virus genotype 4a, UniProt O39929); assay: Fluorescence anisotropy, dissociation constant of FITC-NS4A with NS3; format: binding, HCV genotype-4
T1 sequence (O39929 1027-1657 limits assumed): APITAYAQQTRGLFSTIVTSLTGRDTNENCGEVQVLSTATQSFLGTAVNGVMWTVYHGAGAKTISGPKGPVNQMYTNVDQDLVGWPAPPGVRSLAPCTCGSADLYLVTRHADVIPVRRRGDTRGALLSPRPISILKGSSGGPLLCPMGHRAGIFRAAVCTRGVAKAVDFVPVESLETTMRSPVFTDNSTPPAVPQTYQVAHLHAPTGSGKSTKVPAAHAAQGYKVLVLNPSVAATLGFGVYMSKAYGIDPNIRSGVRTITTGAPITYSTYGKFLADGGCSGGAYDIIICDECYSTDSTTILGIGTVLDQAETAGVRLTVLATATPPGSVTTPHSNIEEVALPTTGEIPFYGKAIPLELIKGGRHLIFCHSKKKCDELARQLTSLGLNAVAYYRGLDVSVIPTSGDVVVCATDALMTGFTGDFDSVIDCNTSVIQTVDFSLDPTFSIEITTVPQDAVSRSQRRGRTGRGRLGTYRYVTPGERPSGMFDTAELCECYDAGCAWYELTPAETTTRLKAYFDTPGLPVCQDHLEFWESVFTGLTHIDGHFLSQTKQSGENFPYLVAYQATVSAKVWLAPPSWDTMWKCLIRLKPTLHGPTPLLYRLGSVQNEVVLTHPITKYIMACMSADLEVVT
In short: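 His-tagged HCV-4 NS3 domain (expressed in E. coli Rosetta (DE3) pLysS, Ni-NTA purified) serially diluted in 20 mM HEPES, 10 mM DTT, 200 mM NaCl, pH 7.6, with 0.1 µM FITC-labelled NS4A 21'-34' core peptide. Shaken at room temperature for 15, 45, 90 and 120 min. Fluorescence anisotropy read at 480/520 nm. Kd fitted with a single-binding-site model at 90 min.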

[2] = test system: NS3 domain of HCV genotype-4; assay: Differential static light scattering; format: binding
[3] = biological target: T2, fluorescein isothiocyanate-labeled NS4A(21'-34') core peptide (hepatitis C virus, also: FITC label, position not given here); assay: fluorescence polarisation
T2 peptide: KKGSVVIVGRIVLSGKK

[4] = biological target: B1; assay: differential static light scattering
[5] = biological target: B1; assay: differential static light scattering
[6] = biological target: B1; assay: differential static light scattering
[7] = biological target: B1; assay: differential static light scattering
[8] = biological target: B1; assay: differential static light scattering
[9] = biological target: B1; assay: differential static light scattering
[10] = biological target: B1; assay: differential static light scattering

`CC[C@H](C)[C@H](NC(=O)[C@H](CCCNC(=N)N)NC(=O)CNC(=O)[C@@H](NC(=O)[C@@H](NC(=O)[C@@H](NC(=O)[C@@H](NC(=O)[C@H](CO)NC(=O)CNC(=O)[C@H](CCCCN)NC(=O)[C@@H](N)CCCCN)C(C)C)C(C)C)[C@@H](C)CC)C(C)C)C(=O)N[C@H](C(=O)N[C@@H](CC(C)C)C(=O)N[C@@H](CO)C(=O)NCC(=O)N[C@@H](CCCCN)C(=O)N[C@@H](CCCCN)C(=O)O)C(C)C` [NS4A] (H-KKGSVVIVGRIVLSGKK-OH) was tested, and the Kd [1] was 169 ± 3.7 nM.

GSxG23VIVGRIVLSG [Pep-15] was tested, and the “Tagg shift higher than that of the native NS4A” value ([2]; 2:1 ratio, room temperature, 2 h) was 1.07 °C and the “binding affinity by DSLS compared with the native peptide” value ([2]; all conditions (Fig. S6)) was “higher binding affinity than the native peptide”.

Molecule B1 has a Kd [3] of 169 ± 3.7 nM.

Molecule KKGSVVIVGRIVLSGKK [native NS4A(21'-34') core peptide (KK-GSVVIVGRIVLSG-KK)] has a ΔTagg [4] of 3.16 °C, a ΔTagg [5] of 2.83 °C and a ΔTagg [6] of 0.998 °C. For the same molecule, the ΔTagg [7] was 1.62 °C, the ΔTagg [8] was 1.71 °C and the ΔTagg [9] was 2.09 °C. For the same molecule, the ΔTagg [10] was 1.97 °C.
